Test results published in article PMC2761715 (Molecular cancer therapeutics, 2009).

What was measured:
Format in all cases: cell-based
8226 cells = experiment: Cell death analysis, annexin V, FACS; conditions: addition of 3-MA, supplemental data S5
LC3 = experiment: LC3-I to LC3-II conversion, western blot
In short: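 H929 or 8226 cells exposed 4 h to test peptide or scrambled peptide (50 µg/ml H929; 100 µg/ml 8226) or 100 uM tunicamycin; NAC arm: H929 at 4 × 10^5 cells/ml, 10 mM NAC 30 min then 50 µg/ml for 4 h. Lysed on ice in NP-40/Tris pH 7.6 buffer with protease/phosphatase inhibitors; 10 µg protein, 8% SDS-PAGE, PVDF blot for LC3-I/II.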

H929 cells [1] = experiment: Mitochondrial membrane potential; conditions: H929, NAC 10 mM 30 min, then HYD1 50 µg/ml 4 hrs; Figure 5C
In short: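 H929 cells (4 × 10^5 cells/ml) pretreated 30 min with 10 mM NAC, then test compound 50 µg/ml for a further 4 h. Cells stained 15 min with 15 nM DiOC6, PBS-washed and resuspended, then loss of Δψm measured by flow cytometry; n=9.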

H929 cells [2] = experiment: Reactive oxygen species; conditions: NAC 10 mM; supplementary data S7
H929 cells [3] = experiment: Neutral comet assay; conditions: H929, 6 hours, 50 ug/ml HYD1 or HYDS or 50 ng/ml TRAIL, n=150; Figure 3D
In short: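 Neutral comet assay on H929 cells given 50 µg/ml test peptide, scrambled peptide, or 50 ng/ml TRAIL (positive control) for 6 h. 5,000 cells pelleted, taken up in PBS agar, layered onto frosted slides and run under neutral conditions. Comet moments measured from 50 images per treatment by CCD camera; n=150.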

## Cn1cnc(N)c2ncnc1-2 [3-MA, 3-Methyladenine]
8226 cells
  sensitization to HYD1 induced cell death: sensitized 8226 cells to HYD1 induced cell death

## CC(=O)N[C@@H](CS)C(=O)O [NAC, N-acetyl-L-cysteine]
LC3; H929, NAC 10 mM 30 min, then HYD1 50 µg/ml 4 hrs, Figure 5D
  reversal of HYD1-induced increase in LC3-II by NAC: completely reversed
H929 cells [1]
  reversal of HYD1-induced loss in Δψm by NAC: not reversed by pretreatment with NAC
H929 cells [2]
  inhibition of ROS production by NAC: effective in inhibiting the production of ROS

## TRAIL
H929 cells [3]
  comet moments (double stranded DNA breaks): significant increase in comet moments

## Tunicamycin
LC3; 4 hour treatment, 50 µg/ml HYD1 for H929, 100 ug/ml for 8226, 100 uM tunicamycin
  conversion of LC3-I to LC3-II: increased conversion of LC3-I to LC3-II
